This note sets out measurements from ChEMBL document CHEMBL4400550, “Designing Dual Inhibitors of Anaplastic Lymphoma Kinase (ALK) and Bromodomain-4 (BRD4) by Tuning Kinase Selectivity” (J Med Chem, 2019).

For data set [1], the target named is T1, ALK tyrosine kinase receptor (Homo sapiens, UniProt Q9UM73, F1174L). Description: Displacement of kinase tracer 236 from human N-terminal GST-tagged ALK F1174L mutant (1058 to 1620 residues) after 60 mins by LanthaScreen Eu--kinase binding assay. The essentials: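 LanthaScreen Eu binding assay. Mix 5 nM ALK F1174L, 30 nM Kinase Tracer 236 and 2 nM Eu-anti-GST antibody in 50 mM HEPES pH 7.5, 10 mM MgCl2, 1 mM EGTA, 0.01% Brij-35, 1 mM DTT. Compound runs 0.5 nM–100 μM in 1% DMSO. Incubate 60 min at room temperature. Read the 665 nm acceptor/donor emission ratio; fit log(inhibitor) vs ratio with a variable-slope equation.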
T1 sequence (Q9UM73 19-1620 F1174L limits assumed): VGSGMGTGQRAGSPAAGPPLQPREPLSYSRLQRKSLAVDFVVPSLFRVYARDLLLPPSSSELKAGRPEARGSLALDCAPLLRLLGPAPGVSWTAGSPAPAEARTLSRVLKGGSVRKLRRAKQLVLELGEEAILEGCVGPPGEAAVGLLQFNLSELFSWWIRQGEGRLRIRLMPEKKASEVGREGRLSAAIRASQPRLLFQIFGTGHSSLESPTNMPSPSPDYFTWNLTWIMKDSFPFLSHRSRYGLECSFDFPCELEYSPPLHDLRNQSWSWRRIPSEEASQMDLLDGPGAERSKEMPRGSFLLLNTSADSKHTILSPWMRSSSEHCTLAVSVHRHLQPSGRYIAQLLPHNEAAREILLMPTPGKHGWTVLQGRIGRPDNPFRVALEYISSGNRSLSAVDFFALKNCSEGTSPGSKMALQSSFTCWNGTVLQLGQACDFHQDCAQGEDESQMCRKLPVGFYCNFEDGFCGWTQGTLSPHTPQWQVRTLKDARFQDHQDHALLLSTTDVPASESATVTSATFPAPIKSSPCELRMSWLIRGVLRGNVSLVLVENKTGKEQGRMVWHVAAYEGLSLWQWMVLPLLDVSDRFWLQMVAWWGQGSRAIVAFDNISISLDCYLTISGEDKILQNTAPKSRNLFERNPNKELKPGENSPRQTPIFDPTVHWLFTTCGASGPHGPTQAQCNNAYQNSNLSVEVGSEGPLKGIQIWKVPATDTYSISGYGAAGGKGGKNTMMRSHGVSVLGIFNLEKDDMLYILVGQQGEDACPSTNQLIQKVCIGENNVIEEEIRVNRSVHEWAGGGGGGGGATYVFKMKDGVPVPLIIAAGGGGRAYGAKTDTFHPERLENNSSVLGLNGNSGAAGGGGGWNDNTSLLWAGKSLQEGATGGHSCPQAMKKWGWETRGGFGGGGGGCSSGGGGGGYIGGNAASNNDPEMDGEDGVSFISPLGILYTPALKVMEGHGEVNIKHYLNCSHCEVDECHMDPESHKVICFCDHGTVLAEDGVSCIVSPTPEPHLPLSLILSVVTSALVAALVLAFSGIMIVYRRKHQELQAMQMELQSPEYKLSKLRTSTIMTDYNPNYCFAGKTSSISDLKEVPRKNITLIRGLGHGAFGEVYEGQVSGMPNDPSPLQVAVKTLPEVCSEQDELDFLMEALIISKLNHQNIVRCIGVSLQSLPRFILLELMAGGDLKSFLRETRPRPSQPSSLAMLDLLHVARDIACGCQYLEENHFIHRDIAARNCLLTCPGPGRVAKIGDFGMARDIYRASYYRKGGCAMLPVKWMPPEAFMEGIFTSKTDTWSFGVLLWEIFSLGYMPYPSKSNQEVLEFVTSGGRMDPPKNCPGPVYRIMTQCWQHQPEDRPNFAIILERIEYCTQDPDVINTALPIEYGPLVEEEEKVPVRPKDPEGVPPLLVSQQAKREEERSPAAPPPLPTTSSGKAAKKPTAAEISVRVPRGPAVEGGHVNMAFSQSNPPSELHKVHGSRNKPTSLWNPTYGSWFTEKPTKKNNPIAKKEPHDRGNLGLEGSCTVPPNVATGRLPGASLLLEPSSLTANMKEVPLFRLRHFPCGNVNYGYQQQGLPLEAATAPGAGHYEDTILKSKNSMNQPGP
(In TR-FRET formats the signal depends on donor and acceptor labels being close together.)

The target in data set [2] is T2, Bromodomain-containing protein 4 (Homo sapiens, UniProt O60885). As to the kind of experiment: Binding affinity to BRD4 (unknown origin) by isothermal calorimetry. (In ITC the heat of successive injections is recorded.)
In data set [3] the target is T3, Serine/threonine-protein kinase PLK1 (Homo sapiens, UniProt P53350). Description: Inhibition of PLK1 (unknown origin) using Ser/Thr 16 as substrate after 60 mins by Z-LYTE activity assay.
T3 sequence (P53350 whole entry): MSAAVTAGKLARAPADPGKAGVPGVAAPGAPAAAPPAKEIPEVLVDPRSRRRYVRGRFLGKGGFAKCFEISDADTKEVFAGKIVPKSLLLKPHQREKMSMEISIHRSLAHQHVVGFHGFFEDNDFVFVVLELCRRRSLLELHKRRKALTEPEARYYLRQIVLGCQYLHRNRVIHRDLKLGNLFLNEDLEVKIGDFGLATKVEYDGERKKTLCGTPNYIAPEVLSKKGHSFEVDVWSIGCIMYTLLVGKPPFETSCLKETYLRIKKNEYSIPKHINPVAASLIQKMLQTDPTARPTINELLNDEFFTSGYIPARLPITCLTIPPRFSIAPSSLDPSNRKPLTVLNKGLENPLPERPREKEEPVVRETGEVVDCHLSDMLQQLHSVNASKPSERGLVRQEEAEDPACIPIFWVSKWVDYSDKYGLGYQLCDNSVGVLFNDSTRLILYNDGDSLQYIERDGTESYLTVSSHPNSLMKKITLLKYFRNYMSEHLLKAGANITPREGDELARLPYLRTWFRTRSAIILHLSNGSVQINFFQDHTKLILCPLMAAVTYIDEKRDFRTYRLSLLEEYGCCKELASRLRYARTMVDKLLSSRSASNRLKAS
Data set [4] concerns the target T2, Bromodomain-containing protein 4.
Data set [5] shares this target. Description: Inhibition of full-length C-terminal NanoLuc-tagged BRD4 BD1 (unknown origin) expressed in human HEK293 cells after 2 hrs by NanoBRET target engagement assay. It is filed as cell-based. On the technique in general: In BRET a luciferase serves as donor, and the signal depends on an acceptor being close.
Data set [6] concerns the target T4, ALK tyrosine kinase receptor (Homo sapiens, UniProt Q9UM73). As to the kind of experiment: Inhibition of full-length C-terminal NanoLuc-tagged ALK (unknown origin) expressed in human HEK293 cells after 2 hrs by NanoBRET target engagement assay. The class given is cell-based.
Target sequence in this assay (Q9UM73 whole entry): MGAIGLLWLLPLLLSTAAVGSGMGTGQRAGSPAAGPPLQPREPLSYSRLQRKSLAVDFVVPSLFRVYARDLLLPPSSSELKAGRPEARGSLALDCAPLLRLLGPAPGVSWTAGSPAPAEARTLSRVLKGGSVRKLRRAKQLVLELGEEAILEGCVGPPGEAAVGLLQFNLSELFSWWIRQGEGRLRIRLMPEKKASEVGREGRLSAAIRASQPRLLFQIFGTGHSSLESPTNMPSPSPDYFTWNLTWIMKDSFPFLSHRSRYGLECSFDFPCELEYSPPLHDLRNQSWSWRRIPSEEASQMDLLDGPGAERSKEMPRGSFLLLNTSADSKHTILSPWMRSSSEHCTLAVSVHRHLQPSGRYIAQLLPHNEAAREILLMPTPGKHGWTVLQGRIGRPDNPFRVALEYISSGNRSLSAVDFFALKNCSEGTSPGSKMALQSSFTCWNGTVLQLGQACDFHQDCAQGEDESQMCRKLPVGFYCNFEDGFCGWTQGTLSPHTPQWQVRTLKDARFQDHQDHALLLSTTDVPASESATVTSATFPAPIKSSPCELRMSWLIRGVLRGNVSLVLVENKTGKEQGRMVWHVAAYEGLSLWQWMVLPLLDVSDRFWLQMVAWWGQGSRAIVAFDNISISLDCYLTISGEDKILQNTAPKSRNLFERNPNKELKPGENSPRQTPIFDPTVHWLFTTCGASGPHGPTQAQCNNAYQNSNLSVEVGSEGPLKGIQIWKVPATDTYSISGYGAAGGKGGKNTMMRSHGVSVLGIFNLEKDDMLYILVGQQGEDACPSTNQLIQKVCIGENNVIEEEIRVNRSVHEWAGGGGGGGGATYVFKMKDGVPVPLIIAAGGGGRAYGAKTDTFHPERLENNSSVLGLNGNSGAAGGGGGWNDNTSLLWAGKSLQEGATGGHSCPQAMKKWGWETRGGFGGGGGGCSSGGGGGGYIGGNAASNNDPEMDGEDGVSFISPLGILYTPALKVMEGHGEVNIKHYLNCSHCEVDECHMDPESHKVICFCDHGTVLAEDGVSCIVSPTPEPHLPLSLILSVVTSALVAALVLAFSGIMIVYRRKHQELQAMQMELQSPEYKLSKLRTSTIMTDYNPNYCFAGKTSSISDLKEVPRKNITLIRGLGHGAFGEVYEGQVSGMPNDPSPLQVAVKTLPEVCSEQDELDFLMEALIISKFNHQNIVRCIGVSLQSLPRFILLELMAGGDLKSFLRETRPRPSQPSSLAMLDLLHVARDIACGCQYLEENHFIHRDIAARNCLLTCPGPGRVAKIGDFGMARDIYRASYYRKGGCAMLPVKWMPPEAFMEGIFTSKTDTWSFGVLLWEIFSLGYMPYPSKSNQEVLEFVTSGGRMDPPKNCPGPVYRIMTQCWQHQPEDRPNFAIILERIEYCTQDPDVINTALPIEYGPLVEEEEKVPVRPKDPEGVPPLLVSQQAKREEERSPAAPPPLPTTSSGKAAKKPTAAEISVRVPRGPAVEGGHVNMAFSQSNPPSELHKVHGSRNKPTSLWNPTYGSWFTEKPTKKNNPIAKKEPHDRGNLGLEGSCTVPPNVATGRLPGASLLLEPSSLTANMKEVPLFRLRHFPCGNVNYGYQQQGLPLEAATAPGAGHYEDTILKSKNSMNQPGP
Data set [7] has as its target T3, Serine/threonine-protein kinase PLK1. As to the kind of experiment: Inhibition of PLK1 (unknown origin) at 10 nM using Ser/Thr 16 as substrate after 60 mins by Z-LYTE activity assay. The essentials: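 PLK-1 Z'-LYTE activity assay run externally through the SelectScreen kinase profiling service. Percentage inhibition is measured at 10 nM compound.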
The nature of data set [8]: Solubility of the compound in phosphate buffer at pH 7.4 b HPLC analysis. It is filed as physicochemical. In outline: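 Solubility measured by in-house HPLC method from phosphate buffer at pH 7.4.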
Data set [9] can be described thus: Permeability of the compound at pH 7.4 by PAMPA. The note with it: read-out: permeability. The class given is ADME.
Data set [10] can be described thus: Partition coefficient, log P of the compound. The class given is physicochemical. The note with it: octanol/water.
Data set [11] can be described thus: Lipophilicity, log D of the compound at pH 7.4. The class given is physicochemical. The settings on record: buffer.
The target in data set [12] is T4, ALK tyrosine kinase receptor. As to the kind of experiment: Binding affinity to wild type human ALK (1088 to 1409 residues) expressed in mammalian expression system by kinome scan-based assay.
Target sequence in this assay (Q9UM73 whole entry): as above
Data set [13] concerns the target T5, Insulin receptor (Homo sapiens, UniProt P06213). As to the kind of experiment: Binding affinity to human INSR (997 to 1318 residues) expressed in mammalian expression system by kinome scan-based assay.
Data set [14] addresses T3, Serine/threonine-protein kinase PLK1. As to the kind of experiment: Binding affinity to human PLK1 (33 to 325 residues) expressed in mammalian expression system by kinome scan-based assay.
For data set [15], the target named is T6, Serine/threonine-protein kinase PLK3 (Homo sapiens, UniProt Q9H4B4). As to the kind of experiment: Binding affinity to human PLK3 (42 to 334 residues) expressed in mammalian expression system by kinome scan-based assay.
Target sequence in this assay (Q9H4B4 whole entry, the tested form may be a part): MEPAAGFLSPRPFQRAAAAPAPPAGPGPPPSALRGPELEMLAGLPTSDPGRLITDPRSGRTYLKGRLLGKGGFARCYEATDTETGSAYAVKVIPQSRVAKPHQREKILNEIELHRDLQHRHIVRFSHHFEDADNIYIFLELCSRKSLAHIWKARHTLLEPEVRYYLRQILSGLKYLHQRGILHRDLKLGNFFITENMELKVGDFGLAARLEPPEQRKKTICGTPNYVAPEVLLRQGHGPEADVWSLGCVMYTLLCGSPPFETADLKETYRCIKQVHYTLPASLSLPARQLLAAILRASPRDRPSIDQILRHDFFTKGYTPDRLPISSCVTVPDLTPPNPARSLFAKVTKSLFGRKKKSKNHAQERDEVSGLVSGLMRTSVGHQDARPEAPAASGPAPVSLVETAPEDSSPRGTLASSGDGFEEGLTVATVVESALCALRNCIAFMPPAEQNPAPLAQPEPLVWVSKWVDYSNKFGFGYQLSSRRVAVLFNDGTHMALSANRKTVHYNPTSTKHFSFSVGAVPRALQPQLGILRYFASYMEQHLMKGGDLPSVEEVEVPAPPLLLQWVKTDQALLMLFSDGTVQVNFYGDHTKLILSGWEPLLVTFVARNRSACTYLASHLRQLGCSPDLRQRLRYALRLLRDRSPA
For data set [16], the target named is T1, ALK tyrosine kinase receptor. Description: Binding affinity to human ALK F1174L mutant (1088 to 1409 residues) expressed in mammalian expression system by kinome scan-based assay.
The target of data set [17] is T4, ALK tyrosine kinase receptor. Description: Binding affinity to wild type human ALK (1088 to 1409 residues) expressed in mammalian expression system assessed as unbound protein level at 1 uM by kinome scan-based assay. In outline:
(§1)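 Single-point KINOMEscan (scanEDGE) competition binding at 1 μM compound. Read-out is %Ctrl, with DMSO set as 100%Ctrl; lower values mean stronger binding.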
Target sequence in this assay (Q9UM73 19-1620 limits assumed): as the sequence (Q9UM73 19-1620 F1174L limits assumed) above, with L1156F counted along it

Data set [18] deals with T5, Insulin receptor. Description: Binding affinity to human INSR (997 to 1318 residues) expressed in mammalian expression system assessed as unbound protein level at 1 uM by kinome scan-based assay. The essentials:
as §1

For data set [19], the target named is T3, Serine/threonine-protein kinase PLK1. Description: Binding affinity to human PLK1 (33 to 325 residues) expressed in mammalian expression system assessed as unbound protein level at 1 uM by kinome scan-based assay. The essentials: as §1
The target in data set [20] is T6, Serine/threonine-protein kinase PLK3. Description: Binding affinity to human PLK3 (42 to 334 residues) expressed in mammalian expression system assessed as unbound protein level at 1 uM by kinome scan-based assay. In outline: as §1
Target sequence in this assay (Q9H4B4 whole entry, looked up, the tested form may be a part): as the sequence (Q9H4B4 whole entry, the tested form may be a part) above
Data set [21] concerns the target T1, ALK tyrosine kinase receptor. Description: Inhibition of ALK F1174L mutant auto-phosphorylation in human Kelly cells after 3 hrs by MSD assay. It is filed as cell-based.
In a further data set the test system is HeLa. Description: Induction of cell cycle arrest in human HeLa cells at 4 to 10 uM after 24 hrs by propidium iodide-staining based flow cytometry. The class given is functional.
Data set [22] is filed under the species Homo sapiens. As to the kind of experiment: Selectivity ratio of IC50 for PLK1 (unknown origin) to IC50 for human N-terminal GST-tagged ALK F1174L mutant (1058 to 1620 residues).
Data set [23] is filed under the species Homo sapiens. As to the kind of experiment: Selectivity ratio of IC50 for PLK1 in human HeLa cells to IC50 for human N-terminal GST-tagged ALK F1174L mutant (1058 to 1620 residues). The class given is cell-based.

≈ marks a conversion by molar mass, not a printed value. Calls of active or inactive are those of the source. The calls are words filed in the database; no cut-off is given here.

A word on the IC50: it is the point on the concentration scale where inhibition reaches its midpoint. Higher therefore signals weaker potency. For orientation: Kd means the equilibrium constant for the complex coming apart. Read a low Kd as higher affinity. As to `CCOc1cc(C(=O)NC2CCN(C)CC2)ccc1Nc1ncc2c(n1)N(Cc1ccccc1)[C@H](CC)C(=O)N2C`, the IC50 in data set [1] was 440 nM; in [3], 84 nM. In addition, the equilibrium dissociation constant (Kd) in data set [2] was determined as 69 nM. In [4], this compound gave a deltaTm of 4.1 K.
Turning to `CCOc1cc(C2CCN(C)CC2)ccc1Nc1ncc2c(n1)N(Cc1ccccc1Br)[C@H](CC)C(=O)N2C`, the IC50 in data set [1] came to 150 nM. Besides, the deltaTm in data set [4] was 2.9 K.
For the compound `CCOc1cc(C2CCN(C)CC2)ccc1Nc1ncc2c(n1)N(Cc1sccc1C)[C@H](CC)C(=O)N2C`, the IC50 in data set [1] worked out at 63 nM; in [3], 68 nM; in data set [5] it was 310 nM; in data set [6], 1020 nM. Besides, the Kd in [2] worked out at 63 nM. The deltaTm in [4] amounted to 5.4 K.
`CCOc1cc(C2CCN(C)CC2)ccc1Nc1ncc2c(n1)N(Cc1scnc1C)[C@H](CC)C(=O)N2C`: the IC50 in data set [1] was found to be 370 nM. In data set [4], the deltaTm was 4.6 K.
Usually inhibition stands for the change of the read-out against control, counted positive when it falls. Lower therefore signals a weak effect. As for `CC[C@@H]1C(=O)N(C)c2cnc(Nc3ccc(C(=O)NC4CCN(C)CC4)cc3OCC(C)C)nc2N1C1CCCC1`, the concentration for half-maximal inhibition (IC50) in data set [1] was found to be 1700 nM. In addition, in data set [2], the affinity, expressed as Kd, was 73 nM. The same compound had an inhibition in data set [7] of 43%. The compound further came in with a deltaTm in [4] of 7.2 K.
In the case of `CCOc1cc(C2CCN(C)CC2)ccc1Nc1ncc2c(n1)N(Cc1ccc(C)s1)[C@H](CC)C(=O)N2C`, the IC50 in data set [1] amounted to 220 nM. This compound also had a deltaTm in [4] of 8.3 K.
As to `CCOc1cc(C2CCN(C)CC2)ccc1Nc1ncc2c(n1)N(Cc1cccc(Br)c1)[C@H](CC)C(=O)N2C`, the IC50 came out at 290 nM in [1] and 540 nM in data set [3]. Also, in data set [2], the Kd amounted to 120 nM. For the same compound, in data set [4], the deltaTm was found to be 5 K.
`CCOc1cc(C2CCN(C)CC2)ccc1Nc1ncc2c(n1)N(Cc1ccc(Br)cc1)[C@H](CC)C(=O)N2C`: the IC50 in data set [1] came to 680 nM. For the same compound, the deltaTm in data set [4] worked out at 5.8 K.
Consider `CCOc1cc(C2CCN(C)CC2)ccc1Nc1ncc2c(n1)N(Cc1cccc(OC)c1)[C@H](CC)C(=O)N2C`, for which the IC50 in data set [1] was 350 nM. Also, in data set [4], the deltaTm worked out at 5.1 K.
Take `CCOc1cc(C2CCN(C)CC2)ccc1Nc1ncc2c(n1)N(Cc1cccc(Cl)c1)[C@H](CC)C(=O)N2C`: the IC50 in data set [1] is 210 nM; in [3], 540 nM. Besides, the Kd in data set [2] came out at 130 nM. The compound also had a deltaTm in data set [4] of 6.2 K.
In the case of `CCOc1cc(C(=O)NC2CCN(C)CC2)ccc1Nc1ncc2c(n1)N(C1CCCC1)CC(=O)N2C`, the IC50 in data set [1] was 520 nM. The inhibition in data set [7] worked out at 32%. The same compound had a deltaTm in data set [4] of 0.2 K.
By solubility is commonly meant the dissolved amount per volume that the medium holds. The term logP denotes the decadic logarithm of the partition coefficient of the neutral form, usually between octanol and water. High values mean a more lipophilic compound, low ones a more hydrophilic compound. In general, logD refers to lipophilicity at a set pH, counting ionised and neutral species. Low values mean a more hydrophilic compound, high ones a more lipophilic compound. Consider `CCOc1cc(C2CCN(C)CC2)ccc1Nc1ncc2c(n1)N(Cc1cc(C)cs1)[C@H](CC)C(=O)N2C`, for which the half-inhibitory concentration (IC50) in data set [1] is 17 nM; in [3] it was 125 nM; in [21] it was 1500 nM; in data set [5], 260 nM; in [6] it was 470 nM. The dissociation constant (Kd) worked out at 44 nM in data set [2]; 89 nM in data set [12]; 190 nM at Insulin receptor [13]; 11 nM in data set [14]; 160 nM in [15]; 23 nM in [16]. Further, the solubility in data set [8] was 90 µM (≈ 48.1 µg/mL). Also, the Papp in data set [9] was 49 ×10⁻⁶ cm/s. Further, in data set [10], the lipophilicity (logP) was determined as 6.1. Besides, the logD in data set [11] is 4.2. The Activity in data set [17] worked out at 7.1%; on Insulin receptor [18] it was 25%; in [19], 1%; in data set [20] it was 25%. The result with HeLa was Active. In the data set listed under Homo sapiens [22], the Ratio IC50 turned out to be 7. The Ratio in the data set filed under Homo sapiens [23] is above 10. Also, the deltaTm in data set [4] is 7.1 K.
On to `CCOc1cc(C(=O)NC2CCN(C)CC2)ccc1Nc1ncc2c(n1)N(Cc1cccc(Br)c1)[C@H](CC)C(=O)N2C`, for which the figures for the IC50 in [1] and in data set [3] were 490 nM and 110 nM, respectively. The same compound registered a Kd in data set [2] of 73 nM. Moreover, the deltaTm in [4] came out at 6.7 K.
Turning to `CCOc1cc(C(=O)NC2CCN(C)CC2)ccc1Nc1ncc2c(n1)N(C1CCCC1)[C@H](CC)C(=O)N2C`, the IC50 in data set [1] amounted to 380 nM; in [3], 12 nM. The equilibrium dissociation constant (Kd) in [2] stood at 81 nM. In [4], the deltaTm was 6 K.
On to `CCOc1cc(C(=O)NC2CCN(C)CC2)ccc1Nc1ncc2c(n1)N(C1CCCC1)[C@@H](CC)C(=O)N2C`, for which, in [1], the IC50 was 3400 nM. Besides, the inhibition in data set [7] came to 19%. This compound yielded a deltaTm in [4] of -0.2 K.
Consider `CCOc1cc(C2CCN(C)CC2)ccc1Nc1ncc2c(n1)N(Cc1cccc(C#N)c1)[C@H](CC)C(=O)N2C`, for which the IC50 in data set [1] is 370 nM; in data set [3], 1800 nM. Moreover, binding in [2] was put at a Kd of 78 nM. The deltaTm in data set [4] came out at 4.8 K.
As for `CC[C@@H]1C(=O)N(C)c2cnc(Nc3ccc(C4CCN(C)CC4)cc3OC)nc2N1C1CCCC1`, the half-maximal inhibitory concentration (IC50) in [1] worked out at 290 nM; in data set [3], 9.9 nM. Moreover, the Kd in data set [2] was determined as 80 nM. In data set [4], this compound had a deltaTm of 5.4 K.
As to `CCOc1cc(C2CCN(C)CC2)ccc1Nc1ncc2c(n1)N(Cc1ccccc1)[C@H](CC)C(=O)N2C`, the IC50 in data set [1] is 85 nM; in [3], 290 nM; in data set [5] it was 540 nM; in [6] it was 1640 nM. This compound also came in with a dissociation constant (Kd) in data set [2] of 54 nM. Further, in data set [4], the deltaTm turned out to be 4.7 K.
